Marks after values point to notes of the source that are not given here.
Tested on: Japanese patients with T2DM
Experiment: Plasma glucose concentrations, 7-day once-daily dosing
Format: in vivo, human
How it was run: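 Plasma glucose was measured by a glucose dehydrogenase enzymatic UV method. Sampling was pre-breakfast/pre-dose and 0.5–24 h after breakfast on Day −1, after dosing on Days 1 and 7, and pre-breakfast on Days 11 and 14. Standardized ~600 kcal meals were given, with lunch and dinner at 4 and 12 h. AUC, Cmax and tmax were non-compartmental. MPG was the mean of the 0, 2, 4, 6, 12, 14 and 16 h values. LS mean difference vs placebo with 95% CI.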

CCOc1ccc(Cc2cc([C@@H]3S[C@H](CO)[C@@H](O)[C@H](O)[C@H]3O)c(OC)cc2C)cc1 [Luseogliflozin, (1S)-1,5-anhydro-1-[5-(4-ethoxybenzyl)-2-methoxy-4-methylphenyl]-1-thio-D-glucitol]
FPG (24 h after dose) (0.5 mg OD, Day 1): 156 ± 23 mg/dL | FPG (24 h after dose) LS mean difference vs placebo (95% CI) (0.5 mg OD, Day 1): −7.15 (−16.0, 1.71) mg/dL | MPG0–16h (0.5 mg OD, Day 1): 224 ± 38.8 mg/dL | MPG0–16h LS mean difference vs placebo (95% CI) (0.5 mg OD, Day 1): −6.39 (−16.6, 3.79) mg/dL | Plasma glucose AUC0–4h (after breakfast) (0.5 mg OD, Day 1): 946 ± 175 mg·h/dL | Plasma glucose AUC0–4h (after breakfast) LS mean difference vs placebo (95% CI) (0.5 mg OD, Day 1): 29.4 (−25.0, 83.8) mg h/dL | Plasma glucose AUC4–8h (after lunch) (0.5 mg OD, Day 1): 915 ± 207 mg·h/dL | Plasma glucose AUC4–8h (after lunch) LS mean difference vs placebo (95% CI) (0.5 mg OD, Day 1): −111 (−191, −31.1)* mg h/dL | Plasma glucose AUC12–16h (after dinner) (0.5 mg OD, Day 1): 989 ± 114 mg·h/dL | Plasma glucose AUC12–16h (after dinner) LS mean difference vs placebo (95% CI) (0.5 mg OD, Day 1): −16.3 (−69.6, 37.0) mg h/dL | Plasma glucose C max0–4h (after breakfast) (0.5 mg OD, Day 1): 278 ± 53.0 mg/dL | Plasma glucose C max4–8h (after lunch) (0.5 mg OD, Day 1): 259 ± 52.3 mg/dL | Plasma glucose C max4–8h (after lunch) LS mean difference vs placebo (95% CI) (0.5 mg OD, Day 1): −43.5 (−68.5, −18.5)* mg/dL | Plasma glucose C max12–16h (after dinner) (0.5 mg OD, Day 1): 286 ± 32.5 mg/dL | Plasma glucose C max12–16h (after dinner) LS mean difference vs placebo (95% CI) (0.5 mg OD, Day 1): −16.0 (−35.0, 3.05) mg/dL | FPG (24 h after dose) (0.5 mg OD, Day 7): 145 ± 18 mg/dL | FPG (24 h after dose) LS mean difference vs placebo (95% CI) (0.5 mg OD, Day 7): −18.4 (−31.1, −5.75)* mg/dL | MPG0–16h (0.5 mg OD, Day 7): 204 ± 35.3 mg/dL | MPG0–16h LS mean difference vs placebo (95% CI) (0.5 mg OD, Day 7): −25.0 (−42.2, −7.90)* mg/dL | Plasma glucose AUC0–4h (after breakfast) (0.5 mg OD, Day 7): 810 ± 156 mg·h/dL | Plasma glucose AUC0–4h (after breakfast) LS mean difference vs placebo (95% CI) (0.5 mg OD, Day 7): −108 (−186, −29.3)* mg h/dL | Plasma glucose AUC4–8h (after lunch) (0.5 mg OD, Day 7): 887 ± 209 mg·h/dL | Plasma glucose AUC4–8h (after lunch) LS mean difference vs placebo (95% CI) (0.5 mg OD, Day 7): −165 (−267, −64.2)* mg h/dL | Plasma glucose AUC12–16h (after dinner) (0.5 mg OD, Day 7): 924 ± 108 mg·h/dL | Plasma glucose AUC12–16h (after dinner) LS mean difference vs placebo (95% CI) (0.5 mg OD, Day 7): −44.7 (−122, 32.2) mg h/dL | Plasma glucose C max0–4h (after breakfast) (0.5 mg OD, Day 7): 243 ± 42.1 mg/dL | Plasma glucose C max4–8h (after lunch) (0.5 mg OD, Day 7): 256 ± 61.7 mg/dL | Plasma glucose C max4–8h (after lunch) LS mean difference vs placebo (95% CI) (0.5 mg OD, Day 7): −46.2 (−76.1, −16.3)* mg/dL | Plasma glucose C max12–16h (after dinner) (0.5 mg OD, Day 7): 274 ± 34.6 mg/dL | Plasma glucose C max12–16h (after dinner) LS mean difference vs placebo (95% CI) (0.5 mg OD, Day 7): −9.79 (−35.5, 15.9) mg/dL | FPG (24 h after dose) (1 mg OD, Day 1): 146 ± 25 mg/dL | FPG (24 h after dose) LS mean difference vs placebo (95% CI) (1 mg OD, Day 1): −7.90 (−16.6, 0.795) mg/dL | MPG0–16h (1 mg OD, Day 1): 188 ± 30.0 mg/dL | MPG0–16h LS mean difference vs placebo (95% CI) (1 mg OD, Day 1): −18.4 (−28.3, −8.55)* mg/dL | Plasma glucose AUC0–4h (after breakfast) (1 mg OD, Day 1): 812 ± 158 mg·h/dL | Plasma glucose AUC0–4h (after breakfast) LS mean difference vs placebo (95% CI) (1 mg OD, Day 1): −48.9 (−102, 4.37) mg h/dL | Plasma glucose AUC4–8h (after lunch) (1 mg OD, Day 1): 766 ± 131 mg·h/dL | Plasma glucose AUC4–8h (after lunch) LS mean difference vs placebo (95% CI) (1 mg OD, Day 1): −89.1 (−166, −11.9)* mg h/dL | Plasma glucose AUC12–16h (after dinner) (1 mg OD, Day 1): 851 ± 117 mg·h/dL | Plasma glucose AUC12–16h (after dinner) LS mean difference vs placebo (95% CI) (1 mg OD, Day 1): −91.4 (−142, −40.8)* mg h/dL | Plasma glucose C max0–4h (after breakfast) (1 mg OD, Day 1): 255 ± 44.1 mg/dL | Plasma glucose C max4–8h (after lunch) (1 mg OD, Day 1): 223 ± 33.7 mg/dL | Plasma glucose C max4–8h (after lunch) LS mean difference vs placebo (95% CI) (1 mg OD, Day 1): −30.5 (−54.1, −7.02)* mg/dL | Plasma glucose C max12–16h (after dinner) (1 mg OD, Day 1): 255 ± 37.3 mg/dL | Plasma glucose C max12–16h (after dinner) LS mean difference vs placebo (95% CI) (1 mg OD, Day 1): −31.3 (−49.4, −13.3)* mg/dL | FPG (24 h after dose) (1 mg OD, Day 7): 139 ± 14 mg/dL | FPG (24 h after dose) LS mean difference vs placebo (95% CI) (1 mg OD, Day 7): −18.1 (−30.5, −5.62)* mg/dL | MPG0–16h (1 mg OD, Day 7): 184 ± 24.0 mg/dL | MPG0–16h LS mean difference vs placebo (95% CI) (1 mg OD, Day 7): −27.5 (−44.1, −10.8)* mg/dL | Plasma glucose AUC0–4h (after breakfast) (1 mg OD, Day 7): 780 ± 116 mg·h/dL | Plasma glucose AUC0–4h (after breakfast) LS mean difference vs placebo (95% CI) (1 mg OD, Day 7): −96.7 (−173, −20.0)* mg h/dL | Plasma glucose AUC4–8h (after lunch) (1 mg OD, Day 7): 787 ± 126 mg·h/dL | Plasma glucose AUC4–8h (after lunch) LS mean difference vs placebo (95% CI) (1 mg OD, Day 7): −138 (−236, −40.8)* mg h/dL | Plasma glucose AUC12–16h (after dinner) (1 mg OD, Day 7): 824 ± 125 mg·h/dL | Plasma glucose AUC12–16h (after dinner) LS mean difference vs placebo (95% CI) (1 mg OD, Day 7): −96.2 (−169, −23.2)* mg h/dL | Plasma glucose C max0–4h (after breakfast) (1 mg OD, Day 7): 240 ± 31.3 mg/dL | Plasma glucose C max4–8h (after lunch) (1 mg OD, Day 7): 229 ± 33.7 mg/dL | Plasma glucose C max4–8h (after lunch) LS mean difference vs placebo (95% CI) (1 mg OD, Day 7): −34.7 (−62.8, −6.53)* mg/dL | Plasma glucose C max12–16h (after dinner) (1 mg OD, Day 7): 242 ± 41.3 mg/dL | Plasma glucose C max12–16h (after dinner) LS mean difference vs placebo (95% CI) (1 mg OD, Day 7): −29.4 (−53.8, −5.06)* mg/dL

From PMC4415995 (Advances in Therapy, 2015)
